An excerpt weighted towards active compounds, which were near 3.5% of everything screened.
MrgX1 antag: antagonists of human MrgX1 receptor. Q96LB2. MRGX1-HEK293 calcium flux, Fluo-4, BAM8-22 antagonism; hits give low values. B-score at 10 µM. 310,000 tested, 1.3% active. AID 588676;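 active = calcium-response B-score plate-corrected more than 3 library SD below zero, starting fluorescence within 5 deviations, no agonist response on first addition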;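 also: peak minus trough fluorescence over baseline after final BAM8-22 challenge near maximal dose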
Target sequence (Q96LB2 whole entry, looked up): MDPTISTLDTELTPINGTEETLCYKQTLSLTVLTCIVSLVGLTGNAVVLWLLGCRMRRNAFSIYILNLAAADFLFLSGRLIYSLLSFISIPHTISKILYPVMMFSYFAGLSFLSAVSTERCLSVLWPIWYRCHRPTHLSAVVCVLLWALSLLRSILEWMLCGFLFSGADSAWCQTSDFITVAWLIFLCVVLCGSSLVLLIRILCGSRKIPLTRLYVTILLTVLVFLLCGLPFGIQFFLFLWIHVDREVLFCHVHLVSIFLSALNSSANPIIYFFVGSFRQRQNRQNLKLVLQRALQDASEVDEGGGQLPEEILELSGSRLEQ
MrgX1 allo act: allosterically activates human MrgX1 receptor signaling. Q96LB2. MrgX1-HEK293, Fluo-4 calcium flux, FDSS; hits give high values. B-score at 10 µM. 310,000 tested, 0.63% active;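 active = plate-corrected calcium response at least 3 library SD above typical, normal starting fluorescence, not activating the receptor alone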;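 also: compound read alongside a low EC10 to EC30 dose of BAM8-22 agonist; peak minus trough fluorescence over baseline measured at the second addition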
RGS4 act: potentiators or activators of RGS4. 310,000 tested, 0.92% active. AID 463111. B-score at 10 µM. HEK293 M3R/inducible RGS4, carbachol calcium flux Fluo4; hits give low values;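 active = B-score of the integrated calcium signal more than 4 SD below the library mean, with starting fluorescence not abnormally high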;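 also: negative B-score means reduced calcium response which marks RGS4 activation or potentiation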
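Material: M3R-expressing HEK293 line, RGS4 induced by doxycycline | Schedule: Overnight RGS4 induction, 30 min dye load 37 °C, 20 min compound RT | Measured by: Fluo4 fluorescence kinetic imaging of calcium | Read-out: Integrated calcium ratio converted to B score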
MrgX1 ag: activates human MrgX1 receptor signaling | MrgX1-HEK293 cells, Fluo-4 calcium fluorescence, agonist mode; hits give high values | 310,000 tested, 0.44% active | B-score at 10 µM;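 active = calcium response B-score plate-corrected fluorescence ratio at least 3 library SD, with starting fluorescence B-score inside 5 SD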
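Assay system: stable human MrgX1 HEK293 cell line. Quantity: 15,000 cells per well. Schedule: cells plated overnight, dye loaded 0.5 h 37 °C, 0.5 h room temperature. Detection: Fluo-4 NW calcium-flux fluorescence, kinetic read. Read-out basis: peak-minus-minimum fluorescence over baseline, converted to B scores. Control set: positive and negative control wells on each plate.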
RGS4 block: inhibitors of human RGS4; AID 463165; 310,000 tested, 0.45% active; HEK293 M3R/RGS4 inducible, Fluo-4 calcium flux; hits give high values; triggered by carbachol at its EC20; B-score at 10 µM;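 active = B-score, a plate-corrected calcium signal, over three deviations above library mean, with baseline fluorescence within five deviations of library mean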;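 also: RGS4 expression induced by doxycycline in cells with stable M3 receptor; B-score is computed from the integrated fluorescence ratio over baseline after carbachol; higher B-score means a larger calcium signal and so more RGS4 inhibition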
MrgX1 antag conf: reconfirmed antagonist of human MrgX1 receptor signaling. remaining BAM8-22 calcium response % of control (hits give low values), % at 10 µM. AID 602420. MrgX1-HEK293, BAM8-22 calcium flux, Fluo-4; hits give low values. 2,300 tested, 19% active. shares compounds with MrgX1 antag;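 active = remaining agonist calcium response no higher than 100% minus 3 SD of agonist-only control wells, with starting fluorescence near control levels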;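 also: agonist BAM8-22 given at a near maximal EC90 to ECmax level; peak minus minimum fluorescence divided by baseline after agonist addition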
HEK293 Ca flux: activity in parental HEK293 cells lacking MrgX1; shares compounds with MrgX1 antag; Fluo-4 calcium fluorescence, FDSS; fluorescence ratio F(max-min)/F0 at 10 µM; 4,000 tested, 2% active; AID 624111;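 active = duplicate-averaged calcium fluorescence ratio at least three times the standard deviation of buffer wells, a nonspecific response in parental cells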
HEK293 Ca counter: counter-screen for MrgX1 allosteric activators: effect in parental HEK293 cells. shares compounds with MrgX1 antag. parental HEK293 calcium flux, Fluo-4 fluorescence ratio; hits give high values. fluorescence ratio F(max-min)/F0 at 10 µM. 4,000 tested, 0.4% active. AID 624114;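 active = calcium fluorescence ratio, averaged over duplicates, at least 3 SD of the buffer-well ratio, meaning a nonspecific response in receptor-free cells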;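 also: untransfected parental HEK293 lacking MrgX1 used as counterscreen for MrgX1 allosteric activators; fluorescence change taken during the second addition on a kinetic imager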
HEK293 Ca cntr2: MrgX1 activator counter-screen hit in parental HEK293 cells; shares compounds with MrgX1 antag; 4,000 tested, 8.7% active; Fluo-4 calcium fluorescence (FDSS); hits give high values; fluorescence ratio F(max-min)/F0 at 10 µM;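 active = calcium fluorescence ratio at least three times the spread of buffer wells, meaning a non-specific response in parental cells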
Active calls of the source: *; i = inactive; nt = not tested or not shown.

SMILES	MrgX1 antag	MrgX1 allo act	RGS4 act	MrgX1 ag	RGS4 block	MrgX1 antag conf	HEK293 Ca flux	HEK293 Ca counter	HEK293 Ca cntr2
COc1ccc2c(c1)cc1n2CCN2CCCN=C12	i	i	i	i	i	nt	nt	nt	nt
Cc1cccc(-c2nc(CSc3nc4c(c(=O)[nH]3)CCC4)c(C)o2)c1	-8.4*	i	i	i	i	82%*	i	i	i
O=C(COC(=O)COc1ccccc1)NCCc1ccccc1	-5.2*	i	i	i	i	i	i	i	i
Cc1nn(S(=O)(=O)c2ccccc2)c(C)c1S(=O)(=O)N1CCC(C)CC1	i	i	i	i	i	nt	nt	nt	nt
COc1ccc(OC)c(Cc2nnc(CCC(=O)N3CCN(C4CCCC4)CC3)o2)c1	i	i	i	i	i	nt	nt	nt	nt
O=C(c1cccc2ccccc12)C1CCCN(C(=O)c2ccc(N3CCOCC3)cc2)C1 (stereo not drawn)	i	i	i	i	i	nt	nt	nt	nt
CCOc1ncccc1C(=O)OCC(=O)NCc1ccc2c(c1)OCO2	-4.9*	i	i	i	i	i	i	i	i
CCN(CC)S(=O)(=O)c1cc(NC(=O)CN2C(=O)NC3(CCCc4ccccc43)C2=O)ccc1C (stereo not drawn)	-6.1*	i	i	i	i	85%*	i	i	i
CCOc1c2ccoc2nc2c(OC)c(OC)ccc12	-5.7*	i	i	i	i	i	i	i	i
O=C(NCC1CCCO1)C1CC(=O)N(c2cccc(Cl)c2)C1 (stereo not drawn)	i	i	i	i	i	nt	nt	nt	nt
Clc1ccccc1Cn1nnc2c(NCC3CC3)ncnc21	-7.5*	i	i	i	i	i	i	i	i
Cc1ccccc1OCC(=O)Nc1ccc2c(c1)OCO2	-4.5*	i	i	i	i	84%*	i	i	i
N#CC1=C(N)OC2=C(CN(Cc3ccccc3)C/C2=C\c2cccnc2)C1c1cccnc1 (stereo not drawn)	i	i	i	i	i	nt	nt	nt	nt
N#CCC(=O)N/N=C/c1cn(Cc2ccccc2C#N)c2ccccc12	i	i	i	i	i	nt	nt	nt	nt
COC1CCN(C(=O)CC2C(=O)NCCN2CC2CCCCC2)CC1 (stereo not drawn)	-5.3*	i	i	i	i	i	i	i	i
Cc1ccc(N(C)S(=O)(=O)c2ccc(-c3cnc(C4CC4)o3)cc2)cc1	i	i	i	i	i	nt	nt	nt	nt
COc1ccc(-c2csc(NC(=O)c3cccc(S(=O)(=O)N4CCN(C)CC4)c3)n2)cc1	-5.8*	i	i	i	i	i	i	i	i
NC(=O)CC(NC(=O)c1cccc(Br)c1)c1ccc(NC2CCN(Cc3ccccc3)CC2)c([N+](=O)[O-])c1 (stereo not drawn)	i	i	i	i	i	nt	nt	nt	nt
